{
  "source": "ChEMBL document CHEMBL4842318",
  "about": "“A γ-lactam siderophore antibiotic effective against multidrug-resistant Pseudomonas aeruginosa, Klebsiella pneumoniae, and Acinetobacter spp” (Eur J Med Chem, 2021)",
  "key": {"Hepatocyte": {"tested_on": "Hepatocyte", "assay": "Cytotoxicity against human hepatocytes at 100 uM", "assay_type": "cell-based"}, "Pseudomonas aeruginosa [1]": {"tested_on": "Pseudomonas aeruginosa", "assay": "Antibacterial activity against wild type Pseudomonas aeruginosa isolate PR-688 leucine at 533 residue assessed as inhibition of bacterial growth by microdilution method", "assay_type": "functional", "in_short": "(§1)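 Broth microdilution MIC in iron-depleted (Chelex resin-treated) cation-adjusted Mueller-Hinton broth, following the protocol used for siderophore-containing antibiotics. Inoculum was lowered to 6 × 10^4 cfu/mL.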"}, "Pseudomonas aeruginosa [2]": {"tested_on": "Pseudomonas aeruginosa", "assay": "Antibacterial activity against wild type Pseudomonas aeruginosa isolate PR-567 assessed as inhibition of bacterial growth by microdilution method", "assay_type": "functional", "in_short": "as §1"}, "Pseudomonas aeruginosa [3]": {"tested_on": "Pseudomonas aeruginosa", "assay": "Antibacterial activity against wild type Pseudomonas aeruginosa isolate PR-673 leucine at 533 residue assessed as inhibition of bacterial growth by microdilution method", "assay_type": "functional", "in_short": "as §1"}, "[4]": {"assay": "Antibacterial activity against carbapenem susceptible Acinetobacter nosocomialis isolate PR-365 assessed as inhibition of bacterial growth in presence of 20 ug/ml sulbactam by microdilution method", "assay_type": "functional", "settings": "dose 20 µg/ml", "in_short": "(§2)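 MIC by broth microdilution using iron-depleted (Chelex-treated) cation-adjusted Mueller-Hinton broth and 6 × 10^4 cfu/mL inoculum. Compound serially diluted with sulbactam held constant at 20 μg/mL.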"}, "Acinetobacter baumannii [5]": {"tested_on": "Acinetobacter baumannii", "assay": "Antibacterial activity against carbapenem resistant Acinetobacter baumannii isolate PR-399 assessed as inhibition of bacterial growth in presence of 20 ug/ml sulbactam by microdilution method", "assay_type": "functional", "settings": "dose 20 µg/ml"}, "PDE3A": {"target": "PDE3A (Homo sapiens, UniProt Q14432)", "sequence (Q14432 whole entry)": "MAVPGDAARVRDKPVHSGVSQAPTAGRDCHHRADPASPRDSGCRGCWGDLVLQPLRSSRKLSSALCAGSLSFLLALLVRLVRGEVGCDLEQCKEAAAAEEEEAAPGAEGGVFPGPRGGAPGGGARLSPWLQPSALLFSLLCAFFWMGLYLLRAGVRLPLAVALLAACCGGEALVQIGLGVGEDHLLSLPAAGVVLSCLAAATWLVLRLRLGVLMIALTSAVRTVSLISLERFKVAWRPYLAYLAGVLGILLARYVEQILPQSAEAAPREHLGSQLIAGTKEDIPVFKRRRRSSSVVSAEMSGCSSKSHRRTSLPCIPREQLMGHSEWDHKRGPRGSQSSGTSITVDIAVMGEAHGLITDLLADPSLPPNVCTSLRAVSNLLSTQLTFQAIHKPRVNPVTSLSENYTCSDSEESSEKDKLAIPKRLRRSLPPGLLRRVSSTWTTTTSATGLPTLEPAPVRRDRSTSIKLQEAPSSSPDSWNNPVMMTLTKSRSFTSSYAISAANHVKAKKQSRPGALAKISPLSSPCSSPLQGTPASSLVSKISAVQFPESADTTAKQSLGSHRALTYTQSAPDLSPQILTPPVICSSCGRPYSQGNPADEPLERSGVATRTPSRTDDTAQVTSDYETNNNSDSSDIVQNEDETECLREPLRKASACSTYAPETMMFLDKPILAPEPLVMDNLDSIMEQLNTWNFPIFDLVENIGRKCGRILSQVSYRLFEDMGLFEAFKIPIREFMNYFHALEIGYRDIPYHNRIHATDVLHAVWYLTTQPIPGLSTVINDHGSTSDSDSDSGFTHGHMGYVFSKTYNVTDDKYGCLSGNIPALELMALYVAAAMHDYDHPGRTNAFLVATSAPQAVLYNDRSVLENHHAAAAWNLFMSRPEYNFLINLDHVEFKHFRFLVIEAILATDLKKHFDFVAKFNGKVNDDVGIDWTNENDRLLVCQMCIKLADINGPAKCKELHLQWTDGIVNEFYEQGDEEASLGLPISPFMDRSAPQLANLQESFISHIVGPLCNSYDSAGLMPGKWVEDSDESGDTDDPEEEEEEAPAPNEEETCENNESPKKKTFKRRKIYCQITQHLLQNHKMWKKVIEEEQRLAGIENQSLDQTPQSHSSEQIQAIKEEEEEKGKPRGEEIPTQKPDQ", "assay": "Inhibition of PDE3A (unknown origin) at 30 uM"}, "Acinetobacter baumannii [6]": {"tested_on": "Acinetobacter baumannii", "assay": "Antibacterial activity against carbapenem susceptible Acinetobacter baumannii isolate PR-434 assessed as inhibition of bacterial growth in presence of 20 ug/ml sulbactam by microdilution method", "assay_type": "functional", "settings": "dose 20 µg/ml", "in_short": "as §2"}, "Acinetobacter baumannii [7]": {"tested_on": "Acinetobacter baumannii", "assay": "Antibacterial activity against carbapenem resistant Acinetobacter baumannii isolate PR-351 assessed as inhibition of bacterial growth at 1:1 compound to sulbactam concentration by microdilution method", "assay_type": "functional", "in_short": "(§3)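 Iron-depleted (Chelex-treated) cation-adjusted Mueller-Hinton broth microdilution; inoculum 6 × 10^4 cfu/mL. Test agent and sulbactam mixed 1:1 by mass and serially 2-fold diluted together. MIC in μg/mL.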"}, "Acinetobacter baumannii [8]": {"tested_on": "Acinetobacter baumannii", "assay": "Antibacterial activity against carbapenem susceptible Acinetobacter baumannii isolate PR-452 assessed as inhibition of bacterial growth in presence of 20 ug/ml sulbactam by microdilution method", "assay_type": "functional", "settings": "dose 20 µg/ml", "in_short": "as §2"}, "Acinetobacter baumannii [9]": {"tested_on": "Acinetobacter baumannii", "assay": "Antibacterial activity against carbapenem resistant Acinetobacter baumannii isolate PR-319 assessed as inhibition of bacterial growth at 1:1 compound to sulbactam concentration by microdilution method", "assay_type": "functional", "in_short": "as §3"}, "Acinetobacter baumannii [10]": {"tested_on": "Acinetobacter baumannii", "assay": "Antibacterial activity against carbapenem susceptible Acinetobacter baumannii isolate PR-340 assessed as inhibition of bacterial growth in presence of 20 ug/ml sulbactam by microdilution method"}, "Acinetobacter baumannii [11]": {"tested_on": "Acinetobacter baumannii", "assay": "Antibacterial activity against carbapenem susceptible Acinetobacter baumannii isolate PR-340 assessed as inhibition of bacterial growth at 1:1 compound to sulbactam concentration by microdilution method"}, "[12]": {"assay": "Substrate activity at NDM1 (unknown origin) assessed as ratio of Kcat to Km by measuring hydrolysis by spectrophotometry", "assay_type": "ADME", "in_short": "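Substrate hydrolysis (600 μM start) followed at 336 nm (Δε336 = −4362 M−1 cm−1, 0.2 cm cuvette) to completion; velocities over 10 s intervals along progress curve; Km, Vmax from double reciprocal plot, kcat = Vmax/[E].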"}},
  "data": [
    {"smiles": "CC(C)(O/N=C(\\C(=O)N[C@H]1CN2CC(C(=O)NCCN3C(=O)c4cc(O)c(O)cc4C3=O)=C(C(=O)O)N2C1=O)c1nc(N)sc1Cl)C(=O)O", "values": [
      {"measurement": "Activity", "setting": "Hepatocyte", "result": "Non-Toxic"},
      {"measurement": "MIC", "setting": "Pseudomonas aeruginosa [1]", "result": "> 16", "unit": "µg/mL"},
      {"measurement": "MIC", "setting": "Pseudomonas aeruginosa [2]", "result": "≤ 0.25", "unit": "µg/mL"},
      {"measurement": "MIC", "setting": "Pseudomonas aeruginosa [3]", "result": "> 16", "unit": "µg/mL"},
      {"measurement": "MIC", "setting": "[4]", "result": "≤ 0.25", "unit": "µg/mL"},
      {"measurement": "MIC", "setting": "Acinetobacter baumannii [5]", "result": "≤ 0.25", "unit": "µg/mL"},
      {"measurement": "inhibition at 30 µM", "setting": "PDE3A", "result": "> 50", "unit": "%"},
      {"measurement": "MIC", "setting": "Acinetobacter baumannii [6]", "result": "≤ 0.25", "unit": "µg/mL"},
      {"measurement": "MIC", "setting": "Acinetobacter baumannii [7]", "result": 16, "unit": "µg/mL"},
      {"measurement": "MIC", "setting": "Acinetobacter baumannii [8]", "result": "≤ 0.25", "unit": "µg/mL"},
      {"measurement": "MIC", "setting": "Acinetobacter baumannii [9]", "result": 4, "unit": "µg/mL"},
      {"measurement": "MIC", "setting": "Acinetobacter baumannii [10]", "result": "≤ 0.25", "unit": "µg/mL"},
      {"measurement": "MIC", "setting": "Acinetobacter baumannii [11]", "result": 1, "unit": "µg/mL"},
      {"measurement": "Kcat/Km", "setting": "[12]", "result": 20000, "unit": "M⁻¹ s⁻¹"}
    ]}
  ]
}
